An excerpt weighted towards active compounds, which were near 3.1% of everything screened.
CHO parental Ca: ATP-evoked calcium signal inhibitors, parental CHO, primary screen, counter-screen for OX1R antagonist project, cell-based, fluorescence, Fluo-8 calcium dye | inhibition, % at 5.6 µM | 330,000 tested, 0.63% active | parental CHO-K1, ATP-induced calcium, Fluo-8 fluorescence | AID 463079, 2010;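 active = inhibition above that plate's mean sample inhibition plus 3 SD, cut at about 26% in these data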;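 note: 0% = ATP-challenged DMSO wells and 100% = DMSO wells without ATP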
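Test system: untransfected parental CHO cell line. Compound: one dose, 5.6 µM nominal. Detection: intracellular calcium via Fluo-8 no-wash fluorescent dye. Measure: % inhibition. Benchmarks: ATP-challenged DMSO wells low, unchallenged DMSO wells high.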
OX1R antag-1: antagonists of human orexin 1 receptor (OX1R); AID 485270, 2010; 330,000 tested, 1.8% active; OX1R-expressing cells, FRET antagonist read-out; inhibition, % at 6.6 µM; Orexin/Hypocretin receptor type 1 (Homo sapiens), O43613; in the data active = inhibition mostly above about 38%, no sharp cut-off; inactive = mostly below about 40%;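 note: 0% = agonist challenge alone and 100% = reference antagonist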
GalR3 antagonist: GalR3 antagonists in HEK293 cells, primary screen, cell-based, fluorescence readout | Galanin receptor type 3 (Homo sapiens), O60755 | HEK293 GalR3-CNG cAMP membrane potential fluorescence; galR3 body fused to GalR1 C-terminus | inhibition, % at 3 µM | 360,000 tested, 0.44% active | AID 651719, 2012;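 active = inhibition above the screen-wide average plus 3 SD, cut at about 13% in these data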;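 note: forskolin and galanin both at EC90 stimulate the cells; cAMP rise reported by CNG channel membrane potential dye signal; 0% = forskolin plus galanin with DMSO and 100% = forskolin alone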
OX1R antag-2: OX1R (HCRTR1) antagonists, primary screen, fluorescence, CHO/OX1R cells, Fluo-8 calcium, orexin A; Orexin/Hypocretin receptor type 1 (Homo sapiens), O43613; Fluo-8 calcium fluorescence; inhibition, % at 5 µM; 330,000 tested, 0.43% active;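 active = inhibition above its plate's threshold, mean inhibition of all tested compounds on the plate plus 3 SD, cut at about 37% in these data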;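 note: 0% = orexin A challenge wells and 100% = SB-334867-A antagonist wells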
GPR7 antag: GPR7 receptor antagonists, primary screen, cell-based, fluorescence, single concentration; Neuropeptides B/W receptor type 1 (Homo sapiens), P48145; GPR7-expressing cells, fluorescence antagonist assay; inhibition, % at 4.4 µM; 290,000 tested, 1.1% active; in the data active = inhibition above about 16%, passing the limit was not always enough;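 note: cells stimulated with the agonist NPW; 0% = agonist with vehicle and 100% = vehicle without agonist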
Target sequence (P48145 whole entry, looked up): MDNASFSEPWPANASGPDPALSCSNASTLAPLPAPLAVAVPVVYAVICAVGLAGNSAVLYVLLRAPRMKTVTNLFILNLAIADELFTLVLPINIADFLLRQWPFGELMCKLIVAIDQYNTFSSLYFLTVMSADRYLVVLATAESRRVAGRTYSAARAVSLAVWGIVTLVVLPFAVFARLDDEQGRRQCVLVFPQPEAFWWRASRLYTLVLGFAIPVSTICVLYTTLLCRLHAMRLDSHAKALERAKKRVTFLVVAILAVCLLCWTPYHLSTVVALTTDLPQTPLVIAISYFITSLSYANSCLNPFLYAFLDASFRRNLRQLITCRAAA
GPR7 antag cf: GPR7 receptor antagonists, confirmation, cell-based, fluorescence, single concentration. inhibition, % at 4.4 µM. GPR7-expressing cells, calcium fluorescence antagonist mode. 2,400 tested, 52% active. AID 1952, 2009. shares compounds with GPR7 antag; in the data active = inhibition above about 24%;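 note: stimulated with the GPR7 agonist NPW; 0% = agonist plus vehicle and 100% = vehicle alone without agonist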
MCHR1 antag: MCHR1 antagonists in cells, counter-screen for GPR7 antagonist project, cell-based, fluorescence, human; AID 2148, 2009; inhibition, % at 4.4 µM; 2,400 tested, 62% active; shares compounds with GPR7 antag; MCHR1-expressing cells, fluorescence antagonist assay; in the data active = inhibition above about 22%;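 note: 0% = vehicle with agonist and 100% = vehicle without agonist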
* marks the source's active call; other numbers are inactive results; / = not tested or not shown.

SMILES	CHO parental Ca	OX1R antag-1	GalR3 antagonist	OX1R antag-2	GPR7 antag	GPR7 antag cf	MCHR1 antag
COc1ccc(/C=C2\SC(=S)N(CCC(=O)N3CCCCC3)C2=O)cc1	-7	7	-11	-16	-8	/	/
O=C(Nc1cccc(C(F)(F)F)c1)Nc1ccc2nc([C@@H]3O[C@H](CO)[C@@H](O)[C@H](O)[C@H]3O)[nH]c2c1	/	/	2	/	/	/	/
Cc1ccc(-n2nnnc2-c2cnc(-c3cccnc3)nc2C(F)(F)F)cc1	-11	40	1	-20	-1	/	/
COc1ccc(C(=O)/C=C/c2ccc(N(C)C)cc2)c(OC)c1	59*	83*	-3	112*	32*	58*	81*
COCCNC(=O)C1(C)CCCN(C(=O)c2ccc(OC)c(OC)c2)C1 (stereo not drawn)	/	/	-5	/	/	/	/
CC(C)CCN1C(=O)c2ccccc2C1c1nnnn1C(C)C (stereo not drawn)	/	/	-6	/	/	/	/
Cn1nnnc1SCC(=O)Nc1ccc(Oc2ccccc2)cc1	2	25	-2	-14	22*	14	18
O=C(CN1CCN(CC(=O)Nc2ccccc2Cl)CC1)Nc1ccc(F)c(F)c1	-4	-1	-14	-18	48*	42*	61*
O=C(CN1C2=NCCN2c2ccccc21)C12CC3CC(CC(C3)C1)C2	-22	8	-9	10	42*	40*	32*
COc1cccc(C(=O)COc2cccc(NC(=O)c3cccc([N+](=O)[O-])c3)c2)c1	13	40	-2	26	29*	29*	69*
Cc1ccc(OCCCC(=O)N(C)CC(=O)Nc2c(C)cccc2C)cc1	/	/	-9	/	/	/	/
Cc1ccc(OCCC(=O)OCC(=O)c2c(N)n(CC(C)C)c(=O)n(C)c2=O)cc1	-17	19	-8	17	/	/	/
O=C(Cc1ccc(N2CCNC2=O)cc1)N1CCCC(Nc2cccc(F)c2)C1 (stereo not drawn)	-13	4	4	-78	7	/	/
c1ccc(OCc2nnc(-c3ccccc3)o2)cc1	-9	13	-3	-3	22*	15	25*
Nc1nc2ccccc2n1CCN1CCCC1	-5	24	/	-15	33*	-8	2
CS(=O)(=O)c1sc(C#N)c2c1C(=O)CC(c1ccccc1)C2 (stereo not drawn)	53*	46*	-1	92*	75*	97*	94*
O=c1ccc(-c2nc3ccccc3n2C(CCc2ccccc2)c2nc3ccccc3[nH]2)c[nH]1 (stereo not drawn)	/	/	1	/	/	/	/
Cc1ccc2nc(-c3ccc4c(c3)OCCO4)cn2c1	-3	21	-5	-6	11	/	/
CC(C)CN1CCCC(N2CCN(c3cccc(Cl)c3)CC2)C1 (stereo not drawn)	4	7	-3	-42	27*	-6	0
C[C@@H]1CN(C(=O)OC(C)(C)C)CCN1c1ccc(N2CCN(Cc3ccccc3)[C@@H](C)C2)c(C#N)c1	/	/	-2	/	/	/	/
Cc1ccc(NC2SC(=O)N(Cc3cccc(C(=O)O)c3)C2=O)cc1 (stereo not drawn)	2	8	-3	14	29*	4	-4
Cc1ccc(F)c(S(=O)(=O)NC(=O)C2(C)CCN2C(=O)Cc2cccs2)c1 (stereo not drawn)	/	/	0	/	/	/	/
CN(C)CCCN=c1cc(-c2ccccc2)oc2ccc(Cl)cc12	/	/	-8	/	16	/	/
C[C@@H]1CCCCO[C@H](CN(C)C(=O)C2CCCCC2)[C@@H](C)CN([C@H](C)CO)C(=O)c2cc(NS(=O)(=O)c3cccs3)ccc2O1	/	/	-6	/	/	/	/

Source: PubChem
